Measurements from ChEMBL document CHEMBL5696444 (Nat Commun, 2017).
The source made the active and inactive calls. The rule behind the calls is not given here.

What was measured:
HCT-116 [1] = test: Cytotoxicity against human HCT-116 cells assessed as inhibition of cell viability incubated for > 24 hrs; assay type: functional
[2] = biological target: Mitogen-activated protein kinase 1 (Homo sapiens) (UniProt P28482); test: Inhibition of MAPK1 (unknown origin) at 100 nM in the presence of ATP by Kinome scan method relative to control
[3] = biological target: Dual specificity protein kinase CLK1 (Homo sapiens) (UniProt P49759); test: Inhibition of CLK (unknown origin) in human HCT-116 cells assessed as decrease in SRSF6 phosphorylation level at 0.5 to 1.0 uM incubated for 6 hrs by immunoblot analysis; assay type: cell-based; conditions: dose 0.5-1 µM
[4] = biological target: SRSF protein kinase 2 (Homo sapiens) (UniProt P78362); test: Inhibition of SRPK2 (unknown origin) at 1110 nM in the presence of ATP by Kinome scan method relative to control; conditions: time > 6.0 hrs
HCT-116 [5] = test: Induction of cell cycle arrest in human HCT-116 cells assessed as S phase at 0.1 uM incubated for 6 hrs by flow cytometry analysis (Rvb=39.3%); assay type: functional
[6] = biological target: Dual specificity mitogen-activated protein kinase kinase 2 (Homo sapiens) (UniProt P36507); test: Inhibition of MAP2K2 (unknown origin) at 1000 nM in the presence of ATP by Kinome scan method relative to control
HCT-116 [7] = test: Induction of apoptosis in human HCT-116 cells assessed as late apoptosis at 0.5 uM incubated for > 6 hrs by annexin V/PI staining based analysis (Rvb=6.12%); assay type: functional
HCT-116 [8] = test: Induction of cell cycle arrest in human HCT-116 cells assessed as sub G0/G1 phase at 10 uM incubated for 24 hrs by flow cytometry analysis (Rvb=2.5%); assay type: functional
[9] = Stability of compound in tissue culture medium assessed as remaining parent compound at 5.38 uM incubated for 24 hrs; assay type: physicochemical; conditions: read-out: Stability
HCT-116 [10] = test: Induction of cell cycle arrest in human HCT-116 cells assessed as G2/M phase at 10 uM incubated for 24 hrs by flow cytometry analysis (Rvb=17.9%); assay type: functional
[11] = biological target: Ephrin type-A receptor 5 (Homo sapiens) (UniProt P54756); test: Inhibition of EPHA5 (unknown origin) at 1000 nM in the presence of ATP by Kinome scan method relative to control
[12] = biological target: Interleukin-1 receptor-associated kinase 4 (Homo sapiens) (UniProt Q9NWZ3); test: Inhibition of IRAK4 (unknown origin) at 1000 nM in the presence of ATP by Kinome scan method relative to control
[13] = biological target: Inhibitor of nuclear factor kappa-B kinase subunit beta (Homo sapiens) (UniProt O14920); test: Inhibition of IKBKB (unknown origin) at 100 nM in the presence of ATP by Kinome scan method relative to control
[14] = biological target: MAP kinase-activated protein kinase 2 (Homo sapiens) (UniProt P49137); test: Inhibition of MAPKAPK2 (unknown origin) at 100 nM in the presence of ATP by Kinome scan method relative to control
HCT-116 [15] = test: Induction of cell cycle arrest in human HCT-116 cells assessed as G2/M phase at 1 uM incubated for 6 hrs by flow cytometry analysis (Rvb=25.8%); assay type: functional
[16] = biological target: 3-phosphoinositide-dependent protein kinase 1 (PDPK1) (Homo sapiens) (UniProt O15530); test: Inhibition of PDK1 Direct (unknown origin) at 1000 nM in the presence of ATP by Kinome scan method relative to control
[17] = biological target: Serine/threonine-protein kinase mTOR (Homo sapiens) (UniProt P42345); test: Inhibition of FRAP1 (unknown origin) at 100 nM in the presence of ATP by Kinome scan method relative to control
HCT-116 [18] = test: Induction of cell cycle arrest in human HCT-116 cells assessed as G0/G1 phase at 10 uM incubated for 6 hrs by flow cytometry analysis (Rvb=35.0%); assay type: functional
HCT-116 [19] = test: Induction of cell cycle arrest in human HCT-116 cells assessed as G2/M phase at 1 uM incubated for 24 hrs by flow cytometry analysis (Rvb=17.9%); assay type: functional
[20] = biological target: Dual specificity tyrosine-phosphorylation-regulated kinase 1B (Homo sapiens, UniProt Q9Y463); test: Inhibition of DYRK1B (unknown origin) at 123 nM in the presence of ATP by Kinome scan method relative to control; conditions: time > 6.0 hrs
[21] = biological target: Dual specificity mitogen-activated protein kinase kinase 2 (Homo sapiens) (UniProt P36507); test: Inhibition of MAP2K2 (unknown origin) at 100 nM in the presence of ATP by Kinome scan method relative to control
[22] = biological target: Serine/threonine-protein kinase B-raf (Homo sapiens) (UniProt P15056); test: Inhibition of BRAF (unknown origin) at 100 nM in the presence of ATP by Kinome scan method relative to control
[23] = biological target: Dual specificity protein kinase CLK1 (Homo sapiens) (UniProt P49759); test: Inhibition of CLK (unknown origin) in human 184-hTERT cells assessed as induction in alternative splicing effect in MRPS10-GUCA1B level incubated for 6 hrs by RT-PCR analysis; assay type: cell-based; conditions: dose 0.2-5 µM
Summary of the method: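 Cells exposed to graded T3 concentrations for 6 h (chosen to avoid cytotoxicity), with a DMSO vehicle control. Total RNA was reverse-transcribed with oligo-dT primers. Targeted splice or conjoined-gene products were quantified by real-time qPCR or by targeted next-generation sequencing. Conjoined-gene isoform expression was normalized to a sequenced housekeeping gene.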

HCT-116 [24] = test: Induction of apoptosis in human HCT-116 cells assessed as early apoptosis at 1 uM incubated for > 6 hrs by annexin V/PI staining based analysis (Rvb=3.29%); assay type: functional
[25] = biological target: Protein kinase C alpha type (Homo sapiens) (UniProt P17252); test: Inhibition of PRKCA (unknown origin) at 100 nM in the presence of ATP by Kinome scan method relative to control
[26] = biological target: Aurora kinase A (Homo sapiens) (UniProt O14965); test: Inhibition of AURKA (unknown origin) at 100 nM in the presence of ATP by Kinome scan method relative to control
[27] = biological target: Serine/threonine-protein kinase PLK1 (Homo sapiens) (UniProt P53350); test: Inhibition of PLK1 (unknown origin) at 1000 nM in the presence of ATP by Kinome scan method relative to control
[28] = biological target: PI3-kinase p110-alpha/p85-alpha (Homo sapiens) (UniProt P27986+P42336); test: Inhibition of PIK3CA/PIK3R1 (unknown origin) at 100 nM in the presence of ATP by Kinome scan method relative to control; assay type: protein-complex assay
[29] = biological target: Homeodomain-interacting protein kinase 2 (Homo sapiens) (UniProt Q9H2X6); test: Inhibition of HIPK2 (unknown origin) at 1000 nM in the presence of ATP by Kinome scan method relative to control
HCT-116 [30] = test: Induction of cell cycle arrest in human HCT-116 cells assessed as G0/G1 phase at 0.5 uM incubated for 24 hrs by flow cytometry analysis (Rvb=35.7%); assay type: functional
[31] = biological target: Death-associated protein kinase 1 (Homo sapiens) (UniProt P53355); test: Inhibition of DAPK1 (unknown origin) at 1000 nM in the presence of ATP by Kinome scan method relative to control

Chain of Dual specificity mitogen-activated protein kinase kinase 2 (Homo sapiens) (P36507 whole entry): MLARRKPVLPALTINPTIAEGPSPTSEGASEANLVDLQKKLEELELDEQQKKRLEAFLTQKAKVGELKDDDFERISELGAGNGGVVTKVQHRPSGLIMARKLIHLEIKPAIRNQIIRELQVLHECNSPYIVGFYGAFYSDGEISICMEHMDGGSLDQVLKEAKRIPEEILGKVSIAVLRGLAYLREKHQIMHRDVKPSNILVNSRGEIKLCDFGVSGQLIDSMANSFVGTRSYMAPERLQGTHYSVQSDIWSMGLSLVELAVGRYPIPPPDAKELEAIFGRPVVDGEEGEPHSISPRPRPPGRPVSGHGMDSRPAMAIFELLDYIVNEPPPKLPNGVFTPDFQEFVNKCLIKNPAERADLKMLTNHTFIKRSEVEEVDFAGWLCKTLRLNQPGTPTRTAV
Chain of Dual specificity protein kinase CLK1 (Homo sapiens) (P49759 whole entry, looked up, canonical isoform): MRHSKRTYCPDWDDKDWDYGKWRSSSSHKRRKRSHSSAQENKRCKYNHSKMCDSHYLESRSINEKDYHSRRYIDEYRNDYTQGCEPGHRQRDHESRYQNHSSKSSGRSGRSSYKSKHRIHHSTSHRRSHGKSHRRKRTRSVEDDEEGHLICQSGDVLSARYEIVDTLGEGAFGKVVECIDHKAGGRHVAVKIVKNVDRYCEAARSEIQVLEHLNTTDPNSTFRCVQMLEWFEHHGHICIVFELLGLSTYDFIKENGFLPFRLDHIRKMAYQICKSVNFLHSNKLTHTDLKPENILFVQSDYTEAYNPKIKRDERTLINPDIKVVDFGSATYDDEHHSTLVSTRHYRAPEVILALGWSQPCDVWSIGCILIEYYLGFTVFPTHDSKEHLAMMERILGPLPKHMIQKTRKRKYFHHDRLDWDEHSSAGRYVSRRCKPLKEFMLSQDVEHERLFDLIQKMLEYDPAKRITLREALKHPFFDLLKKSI
Chain of Interleukin-1 receptor-associated kinase 4 (Homo sapiens) (Q9NWZ3 whole entry): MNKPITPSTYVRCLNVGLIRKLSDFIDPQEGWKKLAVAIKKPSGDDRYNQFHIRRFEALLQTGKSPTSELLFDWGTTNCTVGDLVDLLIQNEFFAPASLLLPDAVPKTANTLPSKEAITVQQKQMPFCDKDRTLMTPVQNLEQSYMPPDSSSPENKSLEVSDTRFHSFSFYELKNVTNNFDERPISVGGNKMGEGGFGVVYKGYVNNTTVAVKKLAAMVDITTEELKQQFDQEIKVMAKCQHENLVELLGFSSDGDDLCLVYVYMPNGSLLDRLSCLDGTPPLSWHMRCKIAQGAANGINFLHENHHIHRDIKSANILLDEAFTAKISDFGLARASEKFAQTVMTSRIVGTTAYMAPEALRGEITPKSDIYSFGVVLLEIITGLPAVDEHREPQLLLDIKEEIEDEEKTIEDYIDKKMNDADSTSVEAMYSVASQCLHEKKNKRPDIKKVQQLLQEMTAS
Chain of Aurora kinase A (Homo sapiens) (O14965 whole entry): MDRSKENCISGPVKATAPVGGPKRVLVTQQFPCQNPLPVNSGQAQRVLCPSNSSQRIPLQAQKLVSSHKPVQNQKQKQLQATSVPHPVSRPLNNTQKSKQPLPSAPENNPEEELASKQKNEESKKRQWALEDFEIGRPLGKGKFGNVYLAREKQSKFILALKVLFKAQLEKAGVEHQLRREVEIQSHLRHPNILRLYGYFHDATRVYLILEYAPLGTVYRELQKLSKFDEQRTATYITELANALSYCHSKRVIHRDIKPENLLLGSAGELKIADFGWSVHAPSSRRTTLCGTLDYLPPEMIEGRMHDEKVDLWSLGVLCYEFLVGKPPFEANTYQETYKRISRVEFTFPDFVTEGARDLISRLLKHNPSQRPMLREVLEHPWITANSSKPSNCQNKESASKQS
Chain of Inhibitor of nuclear factor kappa-B kinase subunit beta (Homo sapiens) (O14920 whole entry): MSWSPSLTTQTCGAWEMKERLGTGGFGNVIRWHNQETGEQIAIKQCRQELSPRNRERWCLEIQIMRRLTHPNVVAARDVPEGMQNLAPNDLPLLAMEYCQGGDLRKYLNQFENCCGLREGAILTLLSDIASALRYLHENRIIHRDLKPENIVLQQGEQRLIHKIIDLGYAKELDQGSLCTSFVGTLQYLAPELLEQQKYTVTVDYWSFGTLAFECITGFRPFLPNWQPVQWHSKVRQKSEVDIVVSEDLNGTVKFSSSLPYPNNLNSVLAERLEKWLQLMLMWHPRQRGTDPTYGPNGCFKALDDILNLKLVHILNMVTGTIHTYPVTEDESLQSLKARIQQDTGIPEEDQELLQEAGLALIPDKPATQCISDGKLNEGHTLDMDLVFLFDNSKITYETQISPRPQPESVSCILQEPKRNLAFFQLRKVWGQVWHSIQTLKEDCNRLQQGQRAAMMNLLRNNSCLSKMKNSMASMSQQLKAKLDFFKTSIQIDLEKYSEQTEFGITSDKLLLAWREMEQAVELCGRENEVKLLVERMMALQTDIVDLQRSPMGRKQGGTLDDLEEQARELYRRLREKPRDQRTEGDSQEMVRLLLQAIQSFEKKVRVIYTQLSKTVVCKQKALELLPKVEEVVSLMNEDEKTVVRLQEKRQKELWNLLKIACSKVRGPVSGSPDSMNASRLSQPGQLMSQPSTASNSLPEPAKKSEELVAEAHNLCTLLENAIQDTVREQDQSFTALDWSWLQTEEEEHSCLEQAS
Chain of Serine/threonine-protein kinase PLK1 (Homo sapiens) (P53350 whole entry): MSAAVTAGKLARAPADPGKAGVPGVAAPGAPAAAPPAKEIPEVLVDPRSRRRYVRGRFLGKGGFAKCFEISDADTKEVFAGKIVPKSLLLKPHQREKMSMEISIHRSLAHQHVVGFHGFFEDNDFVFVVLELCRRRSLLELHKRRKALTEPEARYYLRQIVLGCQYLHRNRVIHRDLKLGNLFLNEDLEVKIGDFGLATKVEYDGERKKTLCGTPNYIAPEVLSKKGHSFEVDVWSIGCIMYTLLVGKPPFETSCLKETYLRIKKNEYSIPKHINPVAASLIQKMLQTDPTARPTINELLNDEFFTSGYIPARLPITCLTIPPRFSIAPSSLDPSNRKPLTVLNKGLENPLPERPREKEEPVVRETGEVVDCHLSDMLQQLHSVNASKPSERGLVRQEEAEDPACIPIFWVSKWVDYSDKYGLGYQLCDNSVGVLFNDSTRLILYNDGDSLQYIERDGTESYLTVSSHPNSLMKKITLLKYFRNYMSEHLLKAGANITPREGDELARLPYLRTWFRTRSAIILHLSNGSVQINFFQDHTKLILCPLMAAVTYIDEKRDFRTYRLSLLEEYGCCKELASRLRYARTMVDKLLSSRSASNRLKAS
Chain of 3-phosphoinositide-dependent protein kinase 1 (PDPK1) (Homo sapiens) (O15530 whole entry, looked up): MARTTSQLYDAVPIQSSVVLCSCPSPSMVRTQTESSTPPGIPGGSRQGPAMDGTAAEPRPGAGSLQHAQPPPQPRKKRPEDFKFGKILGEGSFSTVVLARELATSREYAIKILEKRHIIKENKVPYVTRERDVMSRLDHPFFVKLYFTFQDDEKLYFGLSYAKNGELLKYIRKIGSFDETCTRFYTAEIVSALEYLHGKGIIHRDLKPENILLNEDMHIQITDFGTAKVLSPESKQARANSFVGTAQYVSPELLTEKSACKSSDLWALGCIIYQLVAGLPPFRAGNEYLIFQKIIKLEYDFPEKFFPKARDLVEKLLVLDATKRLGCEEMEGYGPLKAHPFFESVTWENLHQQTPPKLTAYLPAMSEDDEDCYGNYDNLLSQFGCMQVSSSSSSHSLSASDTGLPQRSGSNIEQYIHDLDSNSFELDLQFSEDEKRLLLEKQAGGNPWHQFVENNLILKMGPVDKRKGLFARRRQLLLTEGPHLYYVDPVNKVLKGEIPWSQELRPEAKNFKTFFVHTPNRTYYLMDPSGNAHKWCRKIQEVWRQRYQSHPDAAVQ
Chain of Dual specificity tyrosine-phosphorylation-regulated kinase 1B (Q9Y463 whole entry, looked up): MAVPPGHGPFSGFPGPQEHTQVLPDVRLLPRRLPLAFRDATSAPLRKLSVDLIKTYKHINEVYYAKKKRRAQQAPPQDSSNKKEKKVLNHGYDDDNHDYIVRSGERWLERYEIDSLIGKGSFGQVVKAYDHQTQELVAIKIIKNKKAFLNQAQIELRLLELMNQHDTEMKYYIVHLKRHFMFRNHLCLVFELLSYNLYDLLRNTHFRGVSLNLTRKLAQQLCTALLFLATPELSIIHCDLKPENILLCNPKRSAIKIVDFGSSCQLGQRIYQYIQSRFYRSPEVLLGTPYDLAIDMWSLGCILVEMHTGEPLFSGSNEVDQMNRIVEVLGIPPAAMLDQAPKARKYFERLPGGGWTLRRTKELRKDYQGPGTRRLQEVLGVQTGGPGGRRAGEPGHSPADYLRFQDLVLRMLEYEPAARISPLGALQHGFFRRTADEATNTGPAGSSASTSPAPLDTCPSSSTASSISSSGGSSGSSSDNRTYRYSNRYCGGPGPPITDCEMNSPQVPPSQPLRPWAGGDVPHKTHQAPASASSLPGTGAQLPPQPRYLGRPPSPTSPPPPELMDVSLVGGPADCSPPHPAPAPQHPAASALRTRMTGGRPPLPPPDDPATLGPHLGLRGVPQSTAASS

- inhibition [2]: 3%
- inhibition [3]: Active
- inhibition [4]: 5%
- inhibition [6]: 14%
- remaining at 24 h, 5.38 µM [9]: 98.8%
- inhibition [11]: -5%
- inhibition [12]: 42%
- inhibition [13]: -6%
- inhibition [14]: 4%
- inhibition [16]: 2%
- inhibition [17]: -6%
- inhibition [20]: 63%
- inhibition [21]: 17%
- inhibition [22]: 9%
- inhibition [23]: Dose-Dependent Effect
- inhibition [25]: 4%
- inhibition [26]: 5%
- inhibition [27]: 2%
- inhibition [28]: 4%
- inhibition [29]: -2%
Structure (SMILES): CN1CCN(C(=O)C(C)(C)c2ccc(C(=O)Nc3cn4cc(-c5ccncc5)ccc4n3)cc2)CC1 [T3-CLK]
- GI (HCT-116 [1]): 0.133 µM
- Activity (HCT-116 [5]): 45.5%
- Activity (HCT-116 [7]): 6.85%
- Activity (HCT-116 [8]): 19%
- Activity (HCT-116 [10]): 37.7%
- Activity (HCT-116 [15]): 34.6%
- Activity (HCT-116 [18]): 28.4%
- Activity (HCT-116 [19]): 46%
- Activity (HCT-116 [24]): 3.4%
- Activity (HCT-116 [30]): 11.4%
- inhibition [31]: -6%
